Experimental data taken from ChEMBL document CHEMBL4689842, “EUbOPEN Chemogenomics Library wave 1” (2021).

Columns and labels:
U2OS [1] = test: Multiplex assay against U2OS; format: toxicity, cell-based; settings: human
How it was run: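 At seeding, live cells were stained with Hoechst33342, BioTracker Green Microtubule Cytoskeleton Dye, MitoTracker Red and Annexin V Alexa Fluor 680. After compound addition they were imaged on a CQ1 microscope at 37°C and 5% CO2, and CellPathfinder machine-learning gating sorted them into Hoechst high-intensity objects or normal cells, with normal cells further split into healthy, pyknosed or fragmented nuclei and pyknosed cells into mitotic or apoptotic. Tubulin, mitochondrial-mass and membrane-permeability phenotypes are given as per cents of cells with healthy nuclei.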

U2OS [2] = test: Incucyte cell viability with U2OS; format: toxicity, cell-based; settings: human, 10 µM, compound concentration 10 uM; further: filed as whole numbers so only -1 and 0 and 1 occur
[3] = 12 h, 1 µM, compound concentration 1 uM, replicate 1
[4] = 12 h, 1 µM, compound concentration 1 uM, replicate 2
[5] = 12 h, 10 µM, compound concentration 10 uM, replicate 1
[6] = 12 h, 10 µM, compound concentration 10 uM, replicate 2
[7] = 24 h, 1 µM, compound concentration 1 uM, replicate 1
[8] = 24 h, 1 µM, compound concentration 1 uM, replicate 2
[9] = 24 h, 10 µM, compound concentration 10 uM, replicate 1
[10] = 24 h, 10 µM, compound concentration 10 uM, replicate 2
[11] = 48 h, 1 µM, compound concentration 1 uM, replicate 1
[12] = 48 h, 1 µM, compound concentration 1 uM, replicate 2
[13] = 48 h, 10 µM, compound concentration 10 uM, replicate 1
[14] = 48 h, 10 µM, compound concentration 10 uM, replicate 2

For `CCCCCNC(=N)N/N=C/c1c[nH]c2ccc(OC)cc12.O=C(O)/C=C\C(=O)O` [TEGASEROD MALEATE], the “Population Apoptotic (%)” value (U2OS [1]; [3]) was 66%, the “Population Fragmented Nuclei (%)” value (U2OS [1]; [3]) was 12% and the “Population Healthy Nuclei (%)” value (U2OS [1]; [3]) was 75%. For the same molecule, the “Population Hoechst High Intensity Objects (%)” value (U2OS [1]; [3]) was 8%, the “Population Membrane Permeable-Phenotype (%)” value (U2OS [1]; [3]) was 4% and the “Population Mitochondria Different-Phenotype (%)” value (U2OS [1]; [3]) was 16%. For the same molecule, the “Population Mitotic Cells (%)” value (U2OS [1]; [3]) was 33%, the “Population Normal (%)” value (U2OS [1]; [3]) was 91% and the “Population Pyknosed Nuclei (%)” value (U2OS [1]; [3]) was 11%. The “Population Tubulin-Different-Phenotype (%)” value (U2OS [1]; [3]) was 10%, the “Total Cell Count” value (U2OS [1]; [3]) was 73 and the “Population Apoptotic (%)” value (U2OS [1]; [4]) was 20%. The “Population Healthy Nuclei (%)” value (U2OS [1]; [4]) was 79%, the “Population Hoechst High Intensity Objects (%)” value (U2OS [1]; [4]) was 3% and the “Population Mitochondria Different-Phenotype (%)” value (U2OS [1]; [4]) was 22%. The “Population Mitotic Cells (%)” value (U2OS [1]; [4]) was 80%, the “Population Normal (%)” value (U2OS [1]; [4]) was 96% and the “Population Pyknosed Nuclei (%)” value (U2OS [1]; [4]) was 8%. The “Population Tubulin-Different-Phenotype (%)” value (U2OS [1]; [4]) was 14%, the “Total Cell Count” value (U2OS [1]; [4]) was 74 and the “Population Apoptotic (%)” value (U2OS [1]; [5]) was 92%. For the same molecule, the “Population Fragmented Nuclei (%)” value (U2OS [1]; [5]) was 36%, the “Population Healthy Nuclei (%)” value (U2OS [1]; [5]) was 0% and the “Population Hoechst High Intensity Objects (%)” value (U2OS [1]; [5]) was 12%. For the same molecule, the “Population Membrane Permeable-Phenotype (%)” value (U2OS [1]; [5]) was 100%, the “Population Mitochondria Different-Phenotype (%)” value (U2OS [1]; [5]) was 100% and the “Population Mitotic Cells (%)” value (U2OS [1]; [5]) was 7%. The “Population Normal (%)” value (U2OS [1]; [5]) was 87%, the “Population Pyknosed Nuclei (%)” value (U2OS [1]; [5]) was 62% and the “Population Tubulin-Different-Phenotype (%)” value (U2OS [1]; [5]) was 100%. The “Total Cell Count” value (U2OS [1]; [5]) was 167, the “Population Apoptotic (%)” value (U2OS [1]; [6]) was 100% and the “Population Fragmented Nuclei (%)” value (U2OS [1]; [6]) was 22%. For the same molecule, the “Population Healthy Nuclei (%)” value (U2OS [1]; [6]) was 3%, the “Population Hoechst High Intensity Objects (%)” value (U2OS [1]; [6]) was 35% and the “Population Mitotic Cells (%)” value (U2OS [1]; [6]) was 0%. For the same molecule, the “Population Normal (%)” value (U2OS [1]; [6]) was 64%, the “Population Pyknosed Nuclei (%)” value (U2OS [1]; [6]) was 73% and the “Total Cell Count” value (U2OS [1]; [6]) was 64. For the same molecule, the “Population Apoptotic (%)” value (U2OS [1]; [7]) was 47%, the “Population Fragmented Nuclei (%)” value (U2OS [1]; [7]) was 9% and the “Population Healthy Nuclei (%)” value (U2OS [1]; [7]) was 78%. For the same molecule, the “Population Hoechst High Intensity Objects (%)” value (U2OS [1]; [7]) was 4%, the “Population Membrane Permeable-Phenotype (%)” value (U2OS [1]; [7]) was 6% and the “Population Mitochondria Different-Phenotype (%)” value (U2OS [1]; [7]) was 13%. The “Population Mitotic Cells (%)” value (U2OS [1]; [7]) was 52%, the “Population Normal (%)” value (U2OS [1]; [7]) was 95% and the “Population Pyknosed Nuclei (%)” value (U2OS [1]; [7]) was 12%. For the same molecule, the “Population Tubulin-Different-Phenotype (%)” value (U2OS [1]; [7]) was 13%, the “Total Cell Count” value (U2OS [1]; [7]) was 88 and the “Population Apoptotic (%)” value (U2OS [1]; [8]) was 87%. The “Population Fragmented Nuclei (%)” value (U2OS [1]; [8]) was 10%, the “Population Healthy Nuclei (%)” value (U2OS [1]; [8]) was 77% and the “Population Hoechst High Intensity Objects (%)” value (U2OS [1]; [8]) was 5%. For the same molecule, the “Population Membrane Permeable-Phenotype (%)” value (U2OS [1]; [8]) was 5%, the “Population Mitochondria Different-Phenotype (%)” value (U2OS [1]; [8]) was 21% and the “Population Mitotic Cells (%)” value (U2OS [1]; [8]) was 12%. For the same molecule, the “Population Normal (%)” value (U2OS [1]; [8]) was 94%, the “Population Tubulin-Different-Phenotype (%)” value (U2OS [1]; [8]) was 7% and the “Total Cell Count” value (U2OS [1]; [8]) was 89. The “Population Apoptotic (%)” value (U2OS [1]; [9]) was 85%, the “Population Fragmented Nuclei (%)” value (U2OS [1]; [9]) was 42% and the “Population Healthy Nuclei (%)” value (U2OS [1]; [9]) was 1%. For the same molecule, the “Population Hoechst High Intensity Objects (%)” value (U2OS [1]; [9]) was 16%, the “Population Membrane Permeable-Phenotype (%)” value (U2OS [1]; [9]) was 100% and the “Population Mitochondria Different-Phenotype (%)” value (U2OS [1]; [9]) was 100%. The “Population Mitotic Cells (%)” value (U2OS [1]; [9]) was 14%, the “Population Normal (%)” value (U2OS [1]; [9]) was 83% and the “Population Pyknosed Nuclei (%)” value (U2OS [1]; [9]) was 56%. The “Population Tubulin-Different-Phenotype (%)” value (U2OS [1]; [9]) was 100%, the “Total Cell Count” value (U2OS [1]; [9]) was 180 and the “Population Apoptotic (%)” value (U2OS [1]; [10]) was 100%. For the same molecule, the “Population Fragmented Nuclei (%)” value (U2OS [1]; [10]) was 44%, the “Population Healthy Nuclei (%)” value (U2OS [1]; [10]) was 26% and the “Population Hoechst High Intensity Objects (%)” value (U2OS [1]; [10]) was 39%. The “Population Mitotic Cells (%)” value (U2OS [1]; [10]) was 0%, the “Population Normal (%)” value (U2OS [1]; [10]) was 60% and the “Population Pyknosed Nuclei (%)” value (U2OS [1]; [10]) was 28%. For the same molecule, the “Total Cell Count” value (U2OS [1]; [10]) was 70, the “Population Apoptotic (%)” value (U2OS [1]; [11]) was 44% and the “Population Fragmented Nuclei (%)” value (U2OS [1]; [11]) was 7%. For the same molecule, the “Population Healthy Nuclei (%)” value (U2OS [1]; [11]) was 85%, the “Population Hoechst High Intensity Objects (%)” value (U2OS [1]; [11]) was 3% and the “Population Membrane Permeable-Phenotype (%)” value (U2OS [1]; [11]) was 2%. The “Population Mitochondria Different-Phenotype (%)” value (U2OS [1]; [11]) was 11%, the “Population Mitotic Cells (%)” value (U2OS [1]; [11]) was 55% and the “Population Normal (%)” value (U2OS [1]; [11]) was 96%. For the same molecule, the “Population Pyknosed Nuclei (%)” value (U2OS [1]; [11]) was 7%, the “Population Tubulin-Different-Phenotype (%)” value (U2OS [1]; [11]) was 7% and the “Total Cell Count” value (U2OS [1]; [11]) was 112. The “Population Apoptotic (%)” value (U2OS [1]; [12]) was 35%, the “Population Fragmented Nuclei (%)” value (U2OS [1]; [12]) was 10% and the “Population Healthy Nuclei (%)” value (U2OS [1]; [12]) was 75%. The “Population Hoechst High Intensity Objects (%)” value (U2OS [1]; [12]) was 1%, the “Population Membrane Permeable-Phenotype (%)” value (U2OS [1]; [12]) was 6% and the “Population Mitochondria Different-Phenotype (%)” value (U2OS [1]; [12]) was 17%. The “Population Mitotic Cells (%)” value (U2OS [1]; [12]) was 64%, the “Population Normal (%)” value (U2OS [1]; [12]) was 98% and the “Population Pyknosed Nuclei (%)” value (U2OS [1]; [12]) was 13%. The “Population Tubulin-Different-Phenotype (%)” value (U2OS [1]; [12]) was 10%, the “Total Cell Count” value (U2OS [1]; [12]) was 110 and the “Population Apoptotic (%)” value (U2OS [1]; [13]) was 91%. The “Population Fragmented Nuclei (%)” value (U2OS [1]; [13]) was 50%, the “Population Healthy Nuclei (%)” value (U2OS [1]; [13]) was 1% and the “Population Hoechst High Intensity Objects (%)” value (U2OS [1]; [13]) was 14%. The “Population Membrane Permeable-Phenotype (%)” value (U2OS [1]; [13]) was 100%, the “Population Mitochondria Different-Phenotype (%)” value (U2OS [1]; [13]) was 100% and the “Population Mitotic Cells (%)” value (U2OS [1]; [13]) was 8%. For the same molecule, the “Population Normal (%)” value (U2OS [1]; [13]) was 85%, the “Population Pyknosed Nuclei (%)” value (U2OS [1]; [13]) was 48% and the “Population Tubulin-Different-Phenotype (%)” value (U2OS [1]; [13]) was 100%. For the same molecule, the “Total Cell Count” value (U2OS [1]; [13]) was 260, the “Population Apoptotic (%)” value (U2OS [1]; [14]) was 100% and the “Population Fragmented Nuclei (%)” value (U2OS [1]; [14]) was 64%. The “Population Healthy Nuclei (%)” value (U2OS [1]; [14]) was 24%, the “Population Hoechst High Intensity Objects (%)” value (U2OS [1]; [14]) was 39% and the “Population Membrane Permeable-Phenotype (%)” value (U2OS [1]; [14]) was 90%. The “Population Mitochondria Different-Phenotype (%)” value (U2OS [1]; [14]) was 90%, the “Population Mitotic Cells (%)” value (U2OS [1]; [14]) was 0% and the “Population Normal (%)” value (U2OS [1]; [14]) was 60%. For the same molecule, the “Population Pyknosed Nuclei (%)” value (U2OS [1]; [14]) was 11%, the “Population Tubulin-Different-Phenotype (%)” value (U2OS [1]; [14]) was 90% and the “Total Cell Count” value (U2OS [1]; [14]) was 103. For the same molecule, the “Growth Rate” value (U2OS [2]; 6 h, replicate number 1, timepoint 6 hours) was 0, the “Growth Rate” value (U2OS [2]; 12 h, replicate number 1, timepoint 12 hours) was 0 and the “Growth Rate” value (U2OS [2]; 18 h, replicate number 1, timepoint 18 hours) was 0. For the same molecule, the “Growth Rate” value (U2OS [2]; 24 h, replicate number 1, timepoint 24 hours) was 0.
